Assay results reported in ChEMBL document CHEMBL3091336, “Analogs of the Allosteric Heat Shock Protein 70 (Hsp70) Inhibitor, MKT-077, as Anti-Cancer Agents” (ACS Med Chem Lett, 2013).

Columns and labels:
[1] = biological target: Heat shock cognate 71 kDa protein (Homo sapiens, UniProt P11142); experiment: Binding affinity to human HSC70 after 3 hrs by ELISA
MDA-MB-231 = experiment: Cytotoxicity against human MDA-MB-231 cells assessed as growth inhibition after 72 hrs by MTT assay; type: functional, cell-based; conditions: MDA-MB-231, 72 h
Procedure, shortened: (§1)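 Antiproliferative activity measured by MTT assay. EC50 is the average of triplicate experiments, with error as SEM.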

MCF7 = experiment: Cytotoxicity against human MCF7 cells assessed as growth inhibition after 72 hrs by MTT assay; type: functional, cell-based; conditions: MCF7, 72 h; procedure, shortened: as §1
MEF = experiment: Cytotoxicity against C57BL/6 mouse MEF assessed as growth inhibition after 72 hrs by MTT assay; type: cell-based; conditions: C57BL/6, MEF; procedure, shortened: as §1
[2] = Half life in mouse liver microsomes at 1 uM incubated for 15 mins prior to beta-NADPH addition by LC-MS/MS analysis; type: ADME, Microsome; conditions: for t1/2: microsomes, 0.25 h, 1 µM; for half-life at 1 µM: liver microsomes
Procedure, shortened: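 Compounds at 1 μM incubated with mouse liver microsomes. Degradation followed by LC–MS and reported as half-life.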

Chain of Heat shock cognate 71 kDa protein (P11142 whole entry): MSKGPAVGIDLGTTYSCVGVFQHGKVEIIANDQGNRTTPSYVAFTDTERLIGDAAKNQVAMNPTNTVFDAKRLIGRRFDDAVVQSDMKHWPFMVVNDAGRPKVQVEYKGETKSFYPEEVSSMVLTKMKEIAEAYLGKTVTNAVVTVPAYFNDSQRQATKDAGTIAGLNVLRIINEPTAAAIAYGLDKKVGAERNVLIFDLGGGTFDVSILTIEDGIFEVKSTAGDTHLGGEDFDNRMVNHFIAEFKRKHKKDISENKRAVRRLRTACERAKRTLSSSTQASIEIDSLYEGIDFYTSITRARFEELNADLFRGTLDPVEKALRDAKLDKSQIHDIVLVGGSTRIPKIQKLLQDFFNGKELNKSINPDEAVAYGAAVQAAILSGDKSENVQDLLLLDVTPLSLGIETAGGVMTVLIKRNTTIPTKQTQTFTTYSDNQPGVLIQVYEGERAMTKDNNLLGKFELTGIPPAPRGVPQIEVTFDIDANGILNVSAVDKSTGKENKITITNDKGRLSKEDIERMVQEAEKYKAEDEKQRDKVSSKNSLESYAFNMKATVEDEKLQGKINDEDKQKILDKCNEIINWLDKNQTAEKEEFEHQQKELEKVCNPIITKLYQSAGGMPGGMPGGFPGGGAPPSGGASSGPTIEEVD

Structure (SMILES) | Kd [1] [µM] | EC50 (MDA-MB-231) [µM] | EC50 (MCF7) [µM] | EC50 (MEF) [µM] | t1/2 [2] | half-life at 1 µM [2] [min]
CCn1c(=O)/c(=C2\Sc3ccc(OC)cc3N2C)s/c1=C\c1cccc[n+]1CCCCCCNC(=O)CCCC[C@@H]1SC[C@@H]2NC(=O)N[C@@H]21 | 0.9 |  |  |  |  | 
CCn1c(=O)/c(=C2\Sc3cc(F)ccc3N2C)s/c1=C\c1cccc[n+]1C.[Cl-] |  | 5.6 | 6.2 | > 50 | 7.7 min | 
CCC[n+]1ccccc1/C=c1\s/c(=C2/Sc3ccccc3N2C)c(=O)n1CC.[Cl-] |  | 1.6 | 2.8 | > 50 | ND(Insoluble) | 
CCn1c(=O)/c(=C2\Sc3ccccc3N2C)s/c1=C\c1nccc[n+]1C.[Cl-] |  | 5.8 | 9.1 | > 50 | ND(Insoluble) | 
CCn1c(=O)/c(=C2\Sc3ccc(F)cc3N2C)s/c1=C\c1cccc[n+]1C.[Cl-] |  | 7.7 | 18 | > 50 | 23 min | 
CCn1c(=O)/c(=C2\Sc3ccccc3N2C)s/c1=C\c1scc[n+]1CC.[Cl-] |  | 2.2 | 0.8 | > 30 | ND(Insoluble) | 
CCn1c(=O)/c(=C2\Sc3ccccc3N2C)s/c1=C\c1scc[n+]1Cc1ccccc1.[Cl-] |  | 0.5 | 0.6 | 6.8 | ND(Insoluble) | 
CCn1c(=O)/c(=C2\Sc3cccc(Cl)c3N2C)s/c1=C\c1scc[n+]1Cc1ccccc1.[Cl-] |  | 0.4 | 0.8 | 7 |  | 8.8
CCn1c(=O)/c(=C2\Sc3ccccc3N2C)s/c1=C\c1cccc[n+]1CCO.[Cl-] |  | 24 | 6.9 | > 50 | ND(Insoluble) | 
CCn1c(=O)/c(=C2\Sc3ccc(F)cc3N2C)s/c1=C\c1cccc[n+]1CC.[Cl-] |  | 13 | 2.4 | > 30 | ND(Insoluble) | 
CCn1c(=O)/c(=C2\Sc3ccccc3N2C)s/c1=C\c1cccc[n+]1C.[Cl-] |  | 2 | 5.2 | > 50 |  | < 5
CCn1c(=O)/c(=C2\Sc3cc(Cl)ccc3N2C)s/c1=C\c1cccc[n+]1CCCCCCNC(=O)CCCC[C@@H]1SC[C@@H]2NC(=O)N[C@@H]21 | 1.7 |  |  |  |  | 
CCn1c(=O)/c(=C2\Sc3c(Cl)cccc3N2C)s/c1=C\c1cccc[n+]1C.[Cl-] |  | 4.1 | 5.2 | > 50 | ND(Insoluble) | 
CCn1c(=O)/c(=C2\Sc3cc(OC)ccc3N2C)s/c1=C\c1cccc[n+]1CCCCCCNC(=O)CCCC[C@@H]1SC[C@@H]2NC(=O)N[C@@H]21 | 5.4 |  |  |  |  | 
CCn1c(=O)/c(=C2\Sc3cc(C(F)(F)F)ccc3N2C)s/c1=C\c1cccc[n+]1CCCCCCNC(=O)CCCC[C@@H]1SC[C@@H]2NC(=O)N[C@@H]21 | 1 |  |  |  |  | 
CCn1c(=O)/c(=C2\Sc3cc(OC)ccc3N2C)s/c1=C\c1cccc[n+]1C.[Cl-] |  | 4 | 11 | > 50 |  | 10
CCn1c(=O)/c(=C2\Sc3cc(Cl)ccc3N2C)s/c1=C\c1cccc[n+]1C.[Cl-] |  | 8.3 | 9.5 | > 50 |  | 8.2
CCn1c(=O)/c(=C2\Sc3c(F)cccc3N2C)s/c1=C\c1cccc[n+]1CC.[Cl-] |  | 2.8 | 0.8 | 27 | ND(Insoluble) | 
CCn1c(=O)/c(=C2\Sc3cc(F)ccc3N2C)s/c1=C\c1cccc[n+]1CC.[Cl-] |  | 8.3 | 0.9 | > 30 | ND(Insoluble) | 
CCn1c(=O)/c(=C2\Sc3cccc(Cl)c3N2C)s/c1=C\c1cccc[n+]1C.[Cl-] |  | 4.4 | 7.8 | > 50 | ND(Insoluble) | 

Structure (SMILES) | Kd [1] [µM] | EC50 (MDA-MB-231) [µM] | EC50 (MCF7) [µM] | EC50 (MEF) [µM] | t1/2 [2] | half-life at 1 µM [2] [min]
CCn1c(=O)/c(=C2\Sc3cc(F)ccc3N2C)s/c1=C\c1cccc[n+]1CCCCCCNC(=O)CCCC[C@@H]1SC[C@@H]2NC(=O)N[C@@H]21 | 1.5 |  |  |  |  | 
CCn1c(=O)/c(=C2\Sc3ccccc3N2C)s/c1=C\c1cccc[n+]1Cc1ccccc1.[Cl-] |  | 1 | 1.5 | > 50 | ND(Insoluble) | 
CCn1c(=O)/c(=C2\Sc3ccccc3N2C)s/c1=C\c1cccc[n+]1CCCCCCNC(=O)CCCC[C@@H]1SC[C@@H]2NC(=O)N[C@@H]21 | 2 |  |  |  |  | 
CN1/C(=c2\s/c(=C\c3cccc[n+]3C)n(Cc3ccccc3)c2=O)Sc2ccccc21.[Cl-] |  | 1.8 | 2.9 | > 50 | ND(Insoluble) | 
CCn1c(=O)/c(=C2\Sc3c(F)cccc3N2C)s/c1=C\c1cccc[n+]1CCCCCCNC(=O)CCCC[C@@H]1SC[C@@H]2NC(=O)N[C@@H]21 | 1.9 |  |  |  |  | 
CCn1c(=O)/c(=C2\Sc3ccccc3N2C)s/c1=C\c1cc[n+](C)cc1.[Cl-] |  | 1.7 | 19 | > 50 | ND(Insoluble) | 
CCn1c(=O)/c(=C2\Sc3c(F)cccc3N2C)s/c1=C\c1cccc[n+]1C.[Cl-] |  | 6.2 | 8.5 | > 50 | 16 min | 
CCn1c(=O)/c(=C2\Sc3ccc(Cl)cc3N2C)s/c1=C\c1scc[n+]1Cc1ccccc1.[Cl-] |  | 0.6 | 0.8 | > 30 | ND(Insoluble) | 
CCn1c(=O)/c(=C2\Sc3c(Cl)cccc3N2C)s/c1=C\c1scc[n+]1Cc1ccccc1.[Cl-] |  | 0.5 | 1 | > 30 | ND(Insoluble) | 
CCn1c(=O)/c(=C2\Sc3c(Cl)cccc3N2C)s/c1=C\c1cccc[n+]1CCCCCCNC(=O)CCCC[C@@H]1SC[C@@H]2NC(=O)N[C@@H]21 | 2.6 |  |  |  |  | 
CCn1c(=O)/c(=C2\Sc3ccc(F)cc3N2C)s/c1=C\c1cccc[n+]1CCCCCCNC(=O)CCCC[C@@H]1SC[C@@H]2NC(=O)N[C@@H]21 | 2.3 |  |  |  |  | 
CCn1c(=O)/c(=C2\Sc3cc(C(F)(F)F)ccc3N2C)s/c1=C\c1cccc[n+]1C.[Cl-] |  | 19 | > 30 | > 50 | ND(Insoluble) | 
CCn1c(=O)/c(=C2\Sc3ccc(C(F)(F)F)cc3N2C)s/c1=C\c1cccc[n+]1C.[Cl-] |  | 21 | > 30 | > 50 | ND(Insoluble) | 
CCn1c(=O)/c(=C2\Sc3ccc(OC)cc3N2C)s/c1=C\c1cccc[n+]1C.[Cl-] |  | 2.8 | 14 | > 50 | ND(Insoluble) | 
CCn1c(=O)/c(=C2\Sc3ccc(Cl)cc3N2C)s/c1=C\c1cccc[n+]1CCCCCCNC(=O)CCCC[C@@H]1SC[C@@H]2NC(=O)N[C@@H]21 | 4 |  |  |  |  | 
CCn1c(=O)/c(=C2\Sc3cccc(F)c3N2C)s/c1=C\c1cccc[n+]1CC.[Cl-] |  | 3.8 | 1 | > 30 | ND(Insoluble) | 
CCn1c(=O)/c(=C2\Sc3ccc(Cl)cc3N2C)s/c1=C\c1cccc[n+]1C.[Cl-] |  | 4.6 | 28 | > 50 | ND(Insoluble) | 
CCn1c(=O)/c(=C2\Sc3cccc(F)c3N2C)s/c1=C\c1cccc[n+]1C.[Cl-] |  | 4 | 2.2 | > 50 | 15 min | 
C=CCn1c(=O)/c(=C2\Sc3ccccc3N2C)s/c1=C\c1cccc[n+]1C.[Cl-] |  | 3.6 | 8.4 | > 50 | ND(Insoluble) | 
CCn1c(=O)/c(=C2\Sc3ccccc3N2C)s/c1=C\c1scc[n+]1C.[Cl-] |  | 5.1 | 0.7 | > 50 | ND(Insoluble) | 
